Experiment [1] concerns the target T1, Sterol O-acyltransferase 1 (Rattus norvegicus, UniProt O70536).
T1 sequence (O70536 whole entry): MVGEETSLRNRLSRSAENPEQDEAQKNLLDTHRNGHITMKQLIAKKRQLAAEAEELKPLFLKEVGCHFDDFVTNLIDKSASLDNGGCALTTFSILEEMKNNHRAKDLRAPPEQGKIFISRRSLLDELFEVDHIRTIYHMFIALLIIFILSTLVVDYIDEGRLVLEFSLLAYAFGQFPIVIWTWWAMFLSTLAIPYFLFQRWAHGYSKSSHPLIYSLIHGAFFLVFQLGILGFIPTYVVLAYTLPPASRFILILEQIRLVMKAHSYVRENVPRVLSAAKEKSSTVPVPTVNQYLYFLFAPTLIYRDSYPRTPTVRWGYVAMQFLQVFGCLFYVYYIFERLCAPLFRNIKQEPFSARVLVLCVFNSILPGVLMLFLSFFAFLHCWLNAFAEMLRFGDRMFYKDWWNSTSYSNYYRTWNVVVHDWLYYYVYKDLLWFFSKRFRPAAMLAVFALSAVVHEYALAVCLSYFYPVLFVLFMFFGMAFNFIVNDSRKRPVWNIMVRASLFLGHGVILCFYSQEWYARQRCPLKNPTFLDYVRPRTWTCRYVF
As to the kind of experiment: In vitro Acyl coenzyme A:cholesterol acyltransferase inhibition in hepatic microsomes isolated from cholesterol-fed rats. Also on record: species or system Liver. The method, boiled down: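 Hepatic microsomes from cholesterol-fed rats (LAI screen); ACAT inhibition reported as IC50.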

Experiment [2] concerns Rattus norvegicus. The experiment can be described thus: Percent change in total cholesterol level in cholic acid (0.5%),cholesterol(1.5%),peanut oil(5.5%) fed rats at 30 mg/kg. It counts as functional. The method, boiled down:
(§1)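 Acute screen (APCC) in male Sprague-Dawley rats, 200–225 g. Compound given orally as a suspension in water with carboxymethylcellulose (1.5%) and Tween-20 (0.2%). Rats then ate a high-fat, high-cholesterol PCC meal (peanut oil 5.5%, cholesterol 1.5%, cholic acid 0.5%). Plasma total cholesterol measured and expressed as percent change from controls.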

The test system of experiment [3] is Rattus norvegicus. The experiment can be described thus: Percent of non high density lipoprotein cholesterol measured in cholesterol fed rat at the dose of 30 mg/kg. The format is functional.
The subject of experiment [4] is Rattus norvegicus. The experiment can be described thus: Percent of high density lipoprotein cholesterol was in cholesterol fed rat at the dose of 30 mg/kg. The format is functional.
In experiment [5] the test system is Rattus norvegicus. The experiment can be described thus: Percent change in total cholesterol level in cholic acid (0.5%),cholesterol(1.5%),peanut oil(5.5%) fed rats at 3 mg/kg. The format is functional. The method, boiled down:
as §1

Experiment [6] has as its system Rattus norvegicus. As to the kind of experiment: Percent of total cholesterol was measured in cholesterol fed rat at the dose of 30 mg/kg.
Experiment [7] relates to Oryctolagus cuniculus. The experiment can be described thus: Plasma drug levels at the dose of 50 mg/kg in rabbit. It counts as functional, organism-based. Also on record: dose 50 mg/kg. The method, boiled down:
(§2)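 Male New Zealand White rabbits, 1.2–1.5 kg, dosed at 25 or 50 mg/kg in the daily meal (3% peanut oil, 3% coconut oil). Blood taken predose and at intervals up to 24 h. Plasma solvent-extracted and assayed by HPLC–UV; limit of quantitation 20 ng/mL.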

The species entered for experiment [8] is Rattus norvegicus. The experiment can be described thus: Percent of non high density lipoprotein cholesterol was measured in cholesterol fed rat by using aqueous vehicle. It counts as functional. The method, boiled down:
(§3)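 Chronic PCC rat screen with drug and PCC diet given together for 7 days. Compound dosed either in an aqueous carboxymethylcellulose vehicle (PCC-CMC) or in an oleic acid vehicle (PCC-OA). Change in plasma non-HDL-C measured.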

Experiment [9] deals with T2, Acyl-CoA:cholesterol acyltransferase (Oryctolagus cuniculus) (UniProt Q95214).
T2 sequence (whole entry): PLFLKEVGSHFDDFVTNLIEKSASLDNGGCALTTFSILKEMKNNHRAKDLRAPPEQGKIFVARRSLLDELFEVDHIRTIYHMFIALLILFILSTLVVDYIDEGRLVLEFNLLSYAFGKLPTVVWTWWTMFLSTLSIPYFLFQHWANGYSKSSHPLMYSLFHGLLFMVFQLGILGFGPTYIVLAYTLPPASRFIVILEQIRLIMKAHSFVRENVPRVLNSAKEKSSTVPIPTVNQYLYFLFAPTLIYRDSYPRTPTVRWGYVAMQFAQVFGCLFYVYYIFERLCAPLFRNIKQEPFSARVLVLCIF
The experiment can be described thus: Percent inhibition of cholesterol of ACAT by ABIO bioassay at the dose of 50 mg/kg in rabbits. The format is functional, organism-based. Also on record: dose 50 mg/kg. The method, boiled down: (§4)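 Oral bioactivity (ABIO) in male New Zealand White rabbits, 1.2–1.5 kg. Compound given at 25 or 50 mg/kg in the daily meal (3% peanut oil, 3% coconut oil). Plasma extracts incubated with rat liver microsomes and ACAT reaction inhibition expressed as relative percent inhibition.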

Experiment [10] concerns the target T2, Acyl-CoA:cholesterol acyltransferase (Oryctolagus cuniculus). The experiment can be described thus: Percent inhibition of cholesterol of ACAT by ABIO bioassay at the dose of 25 mg/kg in rabbits. The format is functional, organism-based. Also on record: dose 25 mg/kg. The method, boiled down: as §4
Experiment [11] deals with Rattus norvegicus. As to the kind of experiment: Percent of total cholesterol was measured in cholesterol fed rat at the dose of 3 mg/kg.
Experiment [12] deals with Oryctolagus cuniculus. As to the kind of experiment: Plasma drug levels at the dose of 25 mg/kg in rabbit. The format is functional, organism-based. Also on record: dose 25 mg/kg. The method, boiled down: as §2
The species named for experiment [13] is Rattus norvegicus. The experiment can be described thus: Percent of non high density lipoprotein cholesterol was measured in cholesterol fed rat by using oleic acid vehicle. The format is functional. The method, boiled down:
as §3

Experiment [14] has as its system Rattus norvegicus. The experiment can be described thus: Percent of non high density lipoprotein cholesterol measured in cholesterol fed rat at the dose of 10 mg/kg. The format is functional.
Experiment [15] concerns Rattus norvegicus. The experiment can be described thus: Percent of high density lipoprotein cholesterol was measured in cholesterol fed rat at the dose of 10 mg/kg. It counts as functional.
Experiment [16] deals with Rattus norvegicus. The experiment can be described thus: Percent of high density lipoprotein cholesterol was in cholesterol fed rat at the dose of 10 mg/kg. The format is functional.

The term pIC50 denotes −log10 of the IC50, conventionally taken in molar units. Higher therefore signals a small IC50. Usually inhibition stands for the change of the read-out against control, counted positive when it falls. Higher therefore signals strong suppression.

pIC50: −log10 of the molar value.

`CCCCCCCCCCCCOC(=O)C(C(=O)Nc1c(C(C)C)cc(C(C)C)cc1C(C)C)c1ccccc1` (stereo unspecified) showed a pIC50 in [1] of 7.25. Moreover, the “Delta TC” value in experiment [2] is reported as -21%.
For `CCCCCCCCCCCCOC(=O)C(C(=O)Nc1c(C(C)C)cc(C(C)C)cc1C(C)C)c1ccccn1` (stereo unspecified), in that order: 6.74 and -9%.
On the same counts, the results for `CCCCCCCCCCCCOC(=O)C(F)C(=O)Nc1c(C(C)C)cccc1C(C)C` (stereo unspecified) are 7.49 and -36%.
`CCCCCCCCCCC(C)OC(=O)C(C(=O)Nc1c(C(C)C)cccc1C(C)C)c1ccccc1` (stereo unspecified) gave a pIC50 in experiment [1] of 7.89. Besides, the “Of non-HDL-C” value in [3] is reported as -64%. The “Of HDL-C” value in [4] is listed as 97%. Besides, the “Delta TC” value in experiment [2] is -37%.
For `CCCCCCCCCCCCC(C)OC(=O)C(C)(C)C(=O)Nc1c(C(C)C)cccc1C(C)C` (stereo unspecified), in [1], the pIC50 is 7.68.
In the case of `CCCCCCCCOC(=O)C(C(=O)Nc1c(C(C)C)cccc1C(C)C)c1ccccc1` (stereo unspecified), the “Delta TC” value in experiment [5] is recorded as -46%; in [2], -56%.
`CCCCCCCCCOC(=O)C(C(=O)Nc1c(C(C)C)cccc1C(C)C)c1ccccc1` (stereo unspecified): in experiment [1], the pIC50 was 7.92. In addition, the “Delta TC” value in experiment [5] is on record as -53%; in experiment [2], -67%.
In turn, `CCCCCCCCCCCCCCC(C)(C)OC(=O)C(C(=O)Nc1c(C(C)C)cccc1C(C)C)c1ccccc1` (stereo unspecified) had a pIC50 in experiment [1] of 7.14. The “Delta TC” value in [2] is given as -37%.
In the case of `CCCCCCCCCCCCOC(=O)C(C(=O)Nc1c(C(C)C)cccc1C(C)C)c1ccccc1` (stereo unspecified), the pIC50 in experiment [1] was 8.00. Further, the “Delta TC” value in experiment [5] is on record as -29%; in [2] it was -63%. For the same compound, the TC in experiment [6] is -63%; in [11], -29%. The “Of non-HDL-C” value in experiment [3] is on record as -80%. The Plasma level amounted to 140 ng/mL in experiment [7] and 131 ng/mL in experiment [12]. The Non-HDL-C in experiment [8] and in [13] was -54% in each case. The inhibition in experiment [9] was 100%; in experiment [10] it was 99%. Also, in [4], the “Of HDL-C” value worked out at 148%.
`CCCCC(C)(C)OC(=O)C(C(=O)Nc1c(C(C)C)cccc1C(C)C)c1ccccc1` (stereo unspecified): the “Delta TC” value in experiment [5] is -65%; in experiment [2], -72%.
On to `CCCCCC(C)OC(=O)C(C(=O)Nc1c(C(C)C)cccc1C(C)C)c1ccccc1` (stereo unspecified), for which the pIC50 in [1] is 7.40. The results for the “Delta TC” value in experiment [5] and in [2] were -61% and -67%, respectively. For the same compound, the “Delta non HDL-C” value in [14] is given as -18%. In addition, the “Delta HDL-C” value in experiment [15] is -1%.
As for `CCCCCCCOC(=O)C(C(=O)Nc1c(C(C)C)cccc1C(C)C)c1ccccc1` (stereo unspecified), the pIC50 in experiment [1] is 7.30. For the same compound, the “Delta TC” value in experiment [5] is given as -47%; in experiment [2], -71%. Moreover, in experiment [14], the “Of non-HDL-C” value is given as -21%. For the same compound, the “Of HDL-C” value in experiment [16] was determined as 2%.
Regarding `CCCCCCCCCCCCCCCCOC(=O)C(C(=O)Nc1c(C(C)C)cccc1C(C)C)c1ccccc1` (stereo unspecified), in experiment [2], the “Delta TC” value is listed as -26%.
Regarding `CCOC(=O)C(F)C(=O)Nc1c(C(C)C)cccc1C(C)C` (stereo unspecified), the pIC50 in experiment [1] was less than 6.00. The “Delta TC” value in experiment [2] was determined as 1%.
In turn, `CCCCCCCCCCOC(=O)C(C(=O)Nc1c(C(C)C)cccc1C(C)C)c1ccccc1` (stereo unspecified) had a pIC50 in [1] of 7.89. Moreover, the “Delta TC” value was -27% in [5] and -58% in [2]. Besides, the “Of non-HDL-C” value in experiment [14] is 21%. For the same compound, the “Of HDL-C” value in experiment [16] was -5%.
`CCCCCCCCCCCCCCCCCCOC(=O)C(C(=O)Nc1c(C(C)C)cccc1C(C)C)c1ccccc1` (stereo unspecified) showed a pIC50 in [1] of 6.70. The “Delta TC” value in experiment [2] is on record as -25%.
On to `CCCCCCCCCCCCC(C)(C)OC(=O)C(C(=O)Nc1c(OC)cc(OC)cc1OC)c1ccccc1` (stereo unspecified), for which the pIC50 in experiment [1] is 7.70.
`CCOC(=O)C(C)(C)C(=O)Nc1c(C(C)C)cccc1C(C)C` showed a pIC50 in [1] of less than 6.00. Besides, the “Delta TC” value in experiment [2] is reported as -24%.
On the same counts, the results for `CCCOC(=O)C(C(=O)Nc1c(C(C)C)cccc1C(C)C)c1ccccc1` (stereo unspecified) are less than 6.00 and -20%.
Regarding `CCCCCCCCCCCCOC(=O)C(C(=O)Nc1c(OC)cc(OC)cc1OC)c1ccccc1` (stereo unspecified), the “Delta TC” value in experiment [5] and in experiment [2] was -51% throughout. Further, in experiment [3], the “Of non-HDL-C” value is given as -71%. Moreover, the “Of HDL-C” value in experiment [4] was 127%.
In turn, `CCCCCCCCCCCCOC(=O)C(C(=O)Nc1c(C(C)C)cccc1C(C)C)c1ccccn1` (stereo unspecified) showed a pIC50 in experiment [1] of 8.10. For the same compound, the “Delta TC” value in experiment [2] is listed as -43%.
Take `CCCCCCCCCCCCC(C)OC(=O)C(C(=O)Nc1c(OC)cc(OC)cc1OC)c1ccccc1` (stereo unspecified): the pIC50 in experiment [1] is 7.52. The results for the “Delta TC” value in experiment [5] and in [2] were -48% and -59%, respectively. The “Of non-HDL-C” value in experiment [3] is -85%. Also, the “Of HDL-C” value in [4] came out at 272%.
Consider `CCCCCCCCCCCCCCOC(=O)C(C(=O)Nc1c(C(C)C)cccc1C(C)C)c1ccccc1` (stereo unspecified), for which the pIC50 in experiment [1] is 7.80. Also, in experiment [3], the “Of non-HDL-C” value is -57%. Moreover, the “Of HDL-C” value in experiment [4] is listed as 28%. For the same compound, in [2], the “Delta TC” value is on record as -49%.
`CCCCCCCCCCCCC(C)(C)OC(=O)C(C(=O)Nc1c(C(C)C)cccc1C(C)C)c1ccccc1` (stereo unspecified): the pIC50 in experiment [1] was 7.92. In addition, the “Delta TC” value in experiment [2] is on record as -26%.
On the same counts, the results for `CCOC(=O)C(C(=O)Nc1c(C(C)C)cccc1C(C)C)c1ccccc1` (stereo unspecified) are less than 5.30 and -23%.
For the compound `CCCCCCCCCCCCC(C)OC(=O)C(C(=O)Nc1c(C(C)C)cccc1C(C)C)c1ccccc1` (stereo unspecified), the entries for the “Delta TC” value in experiment [5] and in experiment [2] were -46% and -61%, respectively. Moreover, the “Of non-HDL-C” value in experiment [3] is -75%. For the same compound, in experiment [4], the “Of HDL-C” value is listed as 215%.

Values taken from ChEMBL document CHEMBL1131340, “alpha-Substituted malonester amides: tools to define the relationship between ACAT inhibition and adrenal toxicity” (J Med Chem, 1998).
